{"data": "Results from different studies", "MLNR": "Motilin receptor (MLNR, Homo sapiens, UniProt O43193)", "PTGS2": "Prostaglandin G/H synthase 2 (PTGS2, Ovis aries, UniProt P79208)", "GSK3B": "Glycogen synthase kinase-3 beta (GSK3B, Homo sapiens, UniProt P49841)", "PDK2": "[Pyruvate dehydrogenase (acetyl-transferring)] kinase isozyme 2, mitochondrial (PDK2, Homo sapiens, UniProt Q15119)", "note": "Compare with care: the assays were run in different laboratories."}
{"Compound": "Oc1cccc(Nc2nc(-c3ccc(F)cc3F)cs2)c1", "target": "MLNR", "test": "cell-free assay", "setting": "10 µM", "inhibition [%]": 6.5}
{"Compound": "C[C@@H]1O[C@@H](OC[C@H]2O[C@@H](Oc3c(-c4ccc(O)cc4)oc4cc(O)cc(O)c4c3=O)[C@H](O[C@@H]3O[C@H](CO)[C@@H](O)[C@H](O)[C@H]3O)[C@@H](O)[C@@H]2O)[C@H](O)[C@H](O)[C@H]1O", "target": "PTGS2", "test": "enzyme activity, inhibitor, absorbance", "setting": "50 µM", "inhibition [%]": 53.8}
{"Compound": "O=C(c1ccc(Cl)cc1)N(Cc1ccccc1)C1CCCCC1", "target": "Vasopressin V1a receptor (AVPR1A, Homo sapiens, UniProt P37288)", "test": "cell-free assay", "setting": "10 µM", "inhibition [%]": 47.7}
{"Compound": "CCN1CCN(Cc2ccc(NC(=O)c3ccc(C)c(/C=C/c4cnc5[nH]ccc5c4OC)c3)cc2C(F)(F)F)CC1", "target": "Mitogen-activated protein kinase kinase kinase 5 (MAP3K5, Homo sapiens, UniProt Q99683)", "test": "target engagement in cells, inhibitor, chemoproteomics", "test system": "A-375", "setting": "50 nM", "inhibition [%]": -33.8}
{"Compound": "Cc1[nH]c(=O)c(C#N)cc1-c1ccncc1", "target": "GSK3B", "test": "enzyme activity, inhibitor, ADP detection", "setting": "100 µM", "inhibition [%]": 27.6}
{"Compound": "C[C@@H]1O[C@@H](OC[C@H]2O[C@@H](O[C@H]3[C@H](Oc4c(-c5ccc(O)cc5)oc5cc(O)cc(O)c5c4=O)O[C@H](CO)[C@@H](O)[C@@H]3O)[C@H](O)[C@@H](O)[C@@H]2O)[C@H](O)[C@H](O)[C@H]1O", "target": "PTGS2", "test": "enzyme activity, inhibitor, absorbance", "setting": "50 µM", "inhibition [%]": 57.5}
{"Compound": "CCN(CC)c1ccc(C2=NNC(=O)CC2C)cc1[N+](=O)[O-] (centres unmarked)", "target": "High affinity cGMP-specific 3',5'-cyclic phosphodiesterase 9A (PDE9A, Homo sapiens, UniProt O76083)", "test": "enzyme activity, inhibitor", "setting": "0.1 µM", "inhibition [%]": 2}
{"Compound": "COc1cc(NC(C)=O)c(Cl)cc1C(=O)Nc1nccs1", "target": "MLNR", "test": "cell-free assay", "setting": "10 µM", "inhibition [%]": 21.6}
{"Compound": "CN1CC(Oc2cnc(C#N)cc2-c2ccn3nc(NC(=O)C4CC4)cc3c2)C1", "target": "PDK2", "test": "enzyme activity, inhibitor", "setting": "1 µM", "inhibition [%]": 17}
{"Compound": "O=C([O-])c1ccccc1-c1c2cc(I)c(=O)c(I)c-2oc2c(I)c([O-])c(I)cc12.[Na+].[Na+]", "target": "GSK3B", "test": "enzyme activity, inhibitor, ADP detection", "setting": "100 µM", "inhibition [%]": 87.5}
{"Compound": "O=c1c(O[C@@H]2O[C@H](CO)[C@@H](O)[C@H](O)[C@H]2O)c(-c2ccc(O)cc2)oc2cc(O[C@@H]3O[C@H](CO)[C@@H](O)[C@H](O)[C@H]3O)cc(O)c12", "target": "PTGS2", "test": "enzyme activity, inhibitor, absorbance", "setting": "50 µM", "inhibition [%]": 54.8}
{"Compound": "NC(=O)N/N=C/c1ccc([N+](=O)[O-])o1", "target": "GSK3B", "test": "enzyme activity, inhibitor, ADP detection", "setting": "100 µM", "inhibition [%]": 31}
{"Compound": "CN(C)C1CCN(CC#Cc2nn(C3CCCC3)c3nc(NCc4ccccc4)ncc23)C1 (centres unmarked)", "target": "MAP kinase-activated protein kinase 2 (MAPKAPK2, Homo sapiens, UniProt P49137)", "test": "enzyme activity, inhibitor, FRET", "setting": "0.1 µM", "inhibition [%]": -2}
{"Compound": "CC(=O)NCCc1ccc(O)c(-c2c(O)c(O)c3c(c2O)C(=O)c2c(cc(O)c(C(=O)O)c2C(=O)O)C3=O)c1", "target": "GSK3B", "test": "enzyme activity, inhibitor, ADP detection", "setting": "100 µM", "inhibition [%]": 75.3}
{"Compound": "C[C@@H]1O[C@@H](O[C@H]2[C@H](Oc3c(-c4ccc(O)cc4)oc4cc(O)cc(O)c4c3=O)O[C@H](CO[C@@H]3O[C@H](CO)[C@@H](O)[C@H](O)[C@H]3O)[C@@H](O)[C@@H]2O)[C@H](O)[C@H](O)[C@H]1O", "target": "PTGS2", "test": "enzyme activity, inhibitor, absorbance", "setting": "50 µM", "inhibition [%]": 57.7}
{"Compound": "O=C(CSc1nc2nccnc2c(=O)n1CCc1ccccc1)Nc1nccs1", "target": "Phosphatidylinositol 4-kinase type 2-beta (PI4K2B, Homo sapiens, UniProt Q8TCG2)", "test": "enzyme activity, inhibitor", "setting": "10 µM", "inhibition [%]": -11}
{"Compound": "CCc1cccc2c3c([nH]c12)C(CC)(CC(=O)O)OCC3 (centres unmarked)", "target": "GSK3B", "test": "enzyme activity, inhibitor, ADP detection", "setting": "100 µM", "inhibition [%]": 40.8}
{"Compound": "CC/C(=N\\NC(=O)NCc1cccc(O)c1)c1ccc(O)c(C)c1O", "target": "PDK2", "test": "enzyme activity, inhibitor", "setting": "0.1 µM", "inhibition [%]": -2.1}
{"Compound": "O=C(C1CCCCC1)N1CC(=O)N2CCc3ccccc3C2C1 (centres unmarked)", "target": "GSK3B", "test": "enzyme activity, inhibitor, ADP detection", "setting": "100 µM", "inhibition [%]": 8.2}
{"Compound": "Ic1cccc2cnccc12", "target": "Protein mono-ADP-ribosyltransferase PARP11 (PARP11, Homo sapiens, UniProt Q9NR21)", "test": "enzyme activity, inhibitor", "setting": "10 µM", "inhibition [%]": 26}
